Test results from ChEMBL document CHEMBL4406821, “Novel dual inhibitors targeting CDK4 and VEGFR2 synergistically suppressed cancer progression and angiogenesis” (Eur J Med Chem, 2019).
The source made the active and inactive calls. The calls are words filed in the database; no cut-off is given here.

Key:
[1] = molecular target: CDK4/Cyclin D3 (Homo sapiens) (UniProt P11802+P30281); experiment: Inhibition of recombinant full length human CDK4/Cyclin D3 using Rb-fragmen as substrate at 1 uM incubated for 40 mins by [gamma-33P]-ATP based radiometric assay relative to control; assay type: protein-complex assay
Summary of the method: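 Kinase panel profiling at 1 μM performed by Eurofins KinaseProfiler; percent inhibition reported as mean of two independent experiments.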

HeLa [2] = experiment: Antiproliferative activity against human HeLa cells assessed as reduction in cell viability measured after 72 hrs by CCK8 assay; assay type: functional, cell-based
Summary of the method: (§1)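 Cells were seeded at 3×10³ cells/well and exposed to a range of concentrations or vehicle for 72 h. Viability was read by CCK-8 at 450 nm, with DMSO as blank and five replicates per sample. IC50 was calculated from the dose-response.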

T47D [3] = experiment: Antiproliferative activity against human T47D cells assessed as reduction in cell viability measured after 72 hrs by CCK8 assay; assay type: functional, cell-based; summary of the method: as §1
SiHa [4] = experiment: Antiproliferative activity against human SiHa cells assessed as reduction in cell viability measured after 72 hrs by CCK8 assay; assay type: functional, cell-based; summary of the method: as §1
MDA-MB-231 [5] = experiment: Antiproliferative activity against human MDA-MB-231 cells assessed as reduction in cell viability measured after 72 hrs by CCK8 assay; assay type: functional, cell-based; details: MDA-MB-231, 72 h; summary of the method: as §1
HUVEC [6] = experiment: Antiproliferative activity against HUVEC cells assessed as reduction in cell viability measured after 72 hrs by CCK8 assay; assay type: functional, cell-based; details: Homo sapiens; summary of the method: as §1
MDA-MB-231 [7] = experiment: Induction of cell cycle arrest in human MDA-MB-231 cells assessed as accumulation in G0/G1 phase at 40 nM incubated for 36 hrs by propidium iodide staining based flow cytometry; assay type: functional
Summary of the method: (§2)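 Cells were treated with graded concentrations for 36 h, then fixed overnight in 70% ice-cold ethanol at 4°C and resuspended in PBS. Staining used 50 µg/ml PI plus 5 µg/ml RNase at 37°C for 30 min. DNA content was analysed by FACS to give G0/G1, S and G2/M fractions.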

T47D [8] = experiment: Induction of cell cycle arrest in human T47D cells assessed as accumulation in G0/G1 phase at 40 nM incubated for 36 hrs by propidium iodide staining based flow cytometry; assay type: functional; summary of the method: as §2
SiHa [9] = experiment: Induction of cell cycle arrest in human SiHa cells assessed as accumulation in G0/G1 phase at 80 nM incubated for 36 hrs by propidium iodide staining based flow cytometry; assay type: functional; summary of the method: as §2
HeLa [10] = experiment: Induction of cell cycle arrest in human HeLa cells assessed as accumulation in G0/G1 phase at 80 nM incubated for 36 hrs by propidium iodide staining based flow cytometry; assay type: functional; summary of the method: as §2
MDA-MB-231 [11] = experiment: Induction of apoptosis in human MDA-MB-231 cells assessed as decrease in Bcl2 expression at 40 nM incubated for 48 hrs by Western blot analysis; assay type: functional, cell-based
Summary of the method: (§3)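 Cells were treated for 48 h, washed three times with PBS, and lysed in RIPA buffer. Immunoblots used anti-Rb, anti-phospho-Rb, anti-Ki67 and anti-Bcl-2 (each 1:1000), with β-actin as loading control.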

T47D [12] = experiment: Induction of apoptosis in human T47D cells assessed as decrease in Bcl2 expression at 40 nM incubated for 48 hrs by Western blot analysis; assay type: functional, cell-based
Summary of the method: (§4)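 Cancer cells were exposed to graded concentrations for 48 h, washed three times in PBS and lysed in RIPA buffer. Immunoblots were probed with anti-Rb, anti-phospho-Rb, anti-Ki67 and anti-Bcl-2, each at 1:1000. β-actin served as loading control.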

SiHa [13] = experiment: Antitumor activity against human SiHa cells xenografted in NOD/SCID BALB/c mouse assessed as reduction in Ki67 expression at 40 mg/kg, po measured after 21 days by hematoxylin and eosin staining based immunohistochemistry; assay type: functional, organism-based
Summary of the method: (§5)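 Female NOD/SCID Balb/c mice, 6–8 weeks old, received 2×10^6 SiHa cells subcutaneously in the right flank. Once tumors reached 100 mm³, mice were randomized, 5 per group, and gavaged once daily for 21 days. Formalin-fixed, paraffin-embedded tumor sections were stained with Ki67 or CD31 antibody (1:100, 4 °C overnight), then biotin secondary and ABC-peroxidase/DAB, with hematoxylin counterstain.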

[14] = Toxicity in NOD/SCID BALB/c mouse xenografted with human SiHa cells assessed as body weight at 40 mg/kg, po administered for 21 days; assay type: organism-based; details: in vivo, 504 h
Summary of the method: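 Female NOD/SCID Balb/c mice, 6–8 weeks, implanted subcutaneously in right flank with 2×10^6 SiHa cells in 100 µL medium. At 100 mm³ tumors, randomized (5 mice/group) to daily oral gavage. Body weight monitored every 3 days; study ended day 21.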

HUVEC [15] = experiment: Antiproliferative activity against HUVEC cells assessed as reduction in cell viability at 40 nM measured upto 72 hrs by CCK8 assay; assay type: functional, cell-based; details: Homo sapiens
Summary of the method: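 HUVECs, 3×10³ cells/well, kept in 1640 medium with 10% FBS at 37°C and 5% CO₂. Cells were treated at 20 or 40 nM or vehicle, and viability was read by CCK-8 (absorbance 450 nm) at 0, 12, 24, 36, 48, 60 and 72 h. Five replicates per sample.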

HeLa [16] = experiment: Antiproliferative activity against human HeLa cells assessed as reduction in cell viability at 80 nM incubated for 48 hrs by EdU staining based laser scanning confocal microscopy; assay type: functional
Summary of the method: (§6)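 Cells, 5×10^4, were seeded in 24-well plates and treated for 48 h. They were then labeled using an EdU Apollo 488 imaging kit with Hoechst 33342 nuclear stain and imaged by laser scanning confocal microscopy. Percent EdU-positive cells = EdU-positive/Hoechst-stained × 100%.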

MDA-MB-231 [17] = experiment: Inhibition of colony formation in human MDA-MB-231 cells at 40 nM incubated for 5 days by crystal violet staining based light microscopy; assay type: functional, cell-based
Summary of the method: (§7)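 4 × 10^3 cells per well were cultured with graded concentrations for 5 days. Cells were then fixed with 20% methanol, stained with 0.5% crystal violet and photographed by light microscopy.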

T47D [18] = experiment: Inhibition of colony formation in human T47D cells at 40 nM incubated for 5 days by crystal violet staining based light microscopy; assay type: functional, cell-based
Summary of the method: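 MDA-MB-231, T-47D, SiHa and HeLa cells seeded at 4×10^3/well and cultured with varying concentrations of drug or vehicle for 5 days. Fixed in 20% methanol, stained with 0.5% crystal violet, photographed under light microscopy. DMEM (T-47D) with 10% FBS, 37°C, 5% CO2.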

SiHa [19] = experiment: Inhibition of colony formation in human SiHa cells at 80 nM incubated for 5 days by crystal violet staining based light microscopy; assay type: functional, cell-based; summary of the method: as §7
HeLa [20] = experiment: Inhibition of colony formation in human HeLa cells at 80 nM incubated for 5 days by crystal violet staining based light microscopy; assay type: functional, cell-based; summary of the method: as §7
T47D [21] = experiment: Antiproliferative activity against human T47D cells assessed as reduction in cell viability at 40 nM incubated for 48 hrs by EdU staining based laser scanning confocal microscopy; assay type: functional; summary of the method: as §6
SiHa [22] = experiment: Antiproliferative activity against human SiHa cells assessed as reduction in cell viability at 80 nM incubated for 48 hrs by EdU staining based laser scanning confocal microscopy; assay type: functional; summary of the method: as §6
MDA-MB-231 [23] = experiment: Antiproliferative activity against human MDA-MB-231 cells at 40 nM assessed as reduction in cell viability incubated for 48 hrs by EdU staining based laser scanning confocal microscopy; assay type: functional; summary of the method: as §6
MDA-MB-231 [24] = experiment: Induction of apoptosis in human MDA-MB-231 cells at 40 nM incubated for 48 hrs by annexin V FITC and propidium iodide staining based flow cytometry; assay type: functional, cell-based
Summary of the method: (§8)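 Annexin V-FITC/PI double staining with flow-cytometric readout. MDA-MB-231, T-47D, SiHa and HeLa cells were treated with graded concentrations for 48 h. MDA-MB-231 and T-47D were grown in DMEM and SiHa in 1640 medium, each with 10% FBS and 1% penicillin/streptomycin at 37°C under 5% CO2. Early- and late-stage apoptotic fractions were scored.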

T47D [25] = experiment: Induction of apoptosis in human T47D cells at 40 nM incubated for 48 hrs by annexin V FITC and propidium iodide staining based flow cytometry; assay type: functional, cell-based; summary of the method: as §8
SiHa [26] = experiment: Induction of apoptosis in human SiHa cells at 40 nM incubated for 48 hrs by annexin V FITC and propidium iodide staining based flow cytometry; assay type: functional, cell-based; summary of the method: as §8
HeLa [27] = experiment: Induction of apoptosis in human HeLa cells at 40 nM incubated for 48 hrs by annexin V FITC and propidium iodide staining based flow cytometry; assay type: functional, cell-based
Summary of the method: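 Cells were treated for 48 h, stained with FITC Annexin V and PI, and analyzed by flow cytometry to count early and late apoptotic cells.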

SiHa [28] = experiment: Induction of apoptosis in human SiHa cells assessed as decrease in Bcl2 expression at 80 nM incubated for 48 hrs by Western blot analysis; assay type: functional, cell-based; summary of the method: as §4
HeLa [29] = experiment: Induction of apoptosis in human HeLa cells assessed as decrease in Bcl2 expression at 80 nM incubated for 48 hrs by Western blot analysis; assay type: functional, cell-based; summary of the method: as §3
SiHa [30] = experiment: Antitumor activity against human SiHa cells xenografted in NOD/SCID BALB/c mouse assessed as tumor growth inhibition at 40 mg/kg, po administered for 21 days; assay type: functional, organism-based
SiHa [31] = experiment: Antiangiogenic activity against human SiHa cells xenografted in NOD/SCID BALB/c mouse assessed as reduction in CD31 expression at 40 mg/kg, po measured after 21 days by hematoxylin and eosin staining based immunohistochemistry; assay type: functional, organism-based; summary of the method: as §5

Question: With `CCN1CCN(Cc2ccc(Nc3ncc(F)c(-c4cc(F)c5nc(C)n(C(C)C)c5c4)n3)nc2)CC1` [ABEMACICLIB] as the molecule, how does the inhibition [1] read?
Answer: 99%

Question: And the IC50 (HeLa [2])?
Answer: 0.768 µM

Question: And the IC50 (T47D [3])?
Answer: 0.145 µM

Question: What about the IC50 (SiHa [4]) of the same molecule?
Answer: 0.861 µM

Question: And the IC50 (MDA-MB-231 [5])?
Answer: 0.062 µM

Question: What about the IC50 (HUVEC [6]) of the same molecule?
Answer: 0.403 µM

Question: What about the Activity (MDA-MB-231 [7]) of the same molecule?
Answer: Active

Question: What about the Activity (T47D [8]) of the same molecule?
Answer: Active

Question: What about the Activity (SiHa [9]) of the same molecule?
Answer: Active

Question: And the Activity (HeLa [10])?
Answer: Active

Question: And the Activity (MDA-MB-231 [11])?
Answer: Active

Question: What about the Activity (T47D [12]) of the same molecule?
Answer: Active

Question: What about the inhibition (SiHa [13]) of the same molecule?
Answer: Active

Question: What about the Activity [14] of the same molecule?
Answer: Non-Toxic

Question: And the inhibition (HUVEC [15])?
Answer: Active

Question: And the inhibition (HeLa [16])?
Answer: Active

Question: What about the inhibition (MDA-MB-231 [17]) of the same molecule?
Answer: Active

Question: And the inhibition (T47D [18])?
Answer: Active

Question: What about the inhibition (SiHa [19]) of the same molecule?
Answer: Active

Question: And the inhibition (HeLa [20])?
Answer: Active

Question: What about the inhibition (T47D [21]) of the same molecule?
Answer: Active

Question: And the inhibition (SiHa [22])?
Answer: Active

Question: What about the inhibition (MDA-MB-231 [23]) of the same molecule?
Answer: Active

Question: What about the Activity (MDA-MB-231 [24]) of the same molecule?
Answer: Active

Question: And the Activity (T47D [25])?
Answer: Active

Question: And the Activity (SiHa [26])?
Answer: Active

Question: What about the Activity (HeLa [27]) of the same molecule?
Answer: Active

Question: What about the Activity (SiHa [28]) of the same molecule?
Answer: Active

Question: What about the Activity (HeLa [29]) of the same molecule?
Answer: Active

Question: And the TGI (SiHa [30])?
Answer: Active

Question: And the inhibition (SiHa [31])?
Answer: Active
